Columns and labels:
Assay type in all cases: cell membranes
[1] = species: Rattus norvegicus; test: Displacement of [3H]strychnine from Wistar rat glycine receptor in spinal cord membrane
Summary of the method: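 Male Wistar rat spinal cord crude synaptic membranes, washed in 50 mM Tris-HCl pH 7.4 and pre-spun in buffer with 200 mM KSCN. Binding in 50 mM Tris-HCl plus 200 mM KSCN with 3 nM [3H]strychnine, 0 °C for 35 min. Duplicate aliquots were vacuum-filtered on GF/B filters and counted by scintillation. Nonspecific binding was taken with 2 mM glycine. Displacement curves were fitted (Eq. 2) for K_A and α; 3–6 experiments.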

[2] = (§1) Displacement of [3H]strychnine from Wistar rat glycine receptor in spinal cord membrane in presence of 10 uM glycine
Summary of the method: (§2)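 Rat spinal cord synaptic membrane [3H]strychnine (3 nM) binding in 50 mM Tris-HCl/200 mM KSCN, 0 °C, 35 min, with 10 μM glycine present during test-ligand displacement. Filtration on GF/B, scintillation counting. Nonspecific binding was defined by 2 mM glycine. IC50 and slope come from concentration-displacement curves; three experiments.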

[3] = species: Rattus norvegicus; test: as §1; summary of the method: as §2

Row | Compound | K [1] [µM] | IC50 [2] [nM] | Activity [3] [%]
1 | O=C(O[C@@H]1C[C@@H]2N[C@H](C1)[C@@H]1O[C@@H]12)[C@H](CO)c1ccccc1 | 8 |  | 
2 | O=C(OC1CC2CCC(C1)N2)c1c[nH]c2ccccc12 (stereo not drawn) [NORTROPISETRON] | 0.017 | 9.3 | 60
3 | CN1[C@@H]2CC[C@H]1C[C@H](OC(=O)c1ccc(C(=O)O[C@H]3C[C@H]4CC[C@@H](C3)N4C)cc1)C2 | 24.6 |  | 
4 | O=C(O[C@@H]1C[C@H]2CC[C@@H](C1)N2)c1cccnc1 | 0.082 |  | 
5 | CN1[C@@H]2CC[C@H]1C[C@@H](OC(=O)/C=C/C(=O)O[C@H]1C[C@H]3CC[C@@H](C1)N3C)C2 | 7.5 |  | 
6 | CN1[C@@H]2CC[C@H]1C[C@H](OC(=O)c1cccnc1)C2 | 2.2 |  | 
7 | CN1[C@@H]2CC[C@H]1C[C@H](OC(=O)c1ccc(Cl)nc1)C2 | 5.7 |  | 
8 | O=C(O[C@H]1C[C@H]2CC[C@@H](C1)N2)C1c2ccccc2Oc2ccccc21 | 3.1 |  | 
9 | CCN1[C@@H]2CC[C@H]1C[C@@H](OC(=O)CCC(=O)O[C@H]1C[C@H]3CC[C@@H](C1)N3CC)C2 | > 100 |  | 
10 | CN1[C@@H]2CC[C@H]1C[C@H](OC(=O)c1cccc(C(=O)O[C@H]3C[C@H]4CC[C@@H](C3)N4C)c1)C2 | 0.197 |  | 
11 | CN1[C@@H]2CCC[C@H]1C[C@H](OC(=O)/C=C/C(=O)O[C@@H]1C[C@H]3CCC[C@@H](C1)N3C)C2 | 20.8 |  | 
